Laboratory results from ChEMBL document CHEMBL3217531, “Potential Drug Abuse Therapeutics Derived from the Hallucinogenic Natural Product Salvinorin A” (Medchemcomm, 2011).
Calls of active or inactive are those of the source. The calls are words filed in the database; no cut-off is given here.

Assays:
[1] = target: Mu-type opioid receptor (Homo sapiens, UniProt P35372); assay: Displacement of [3H]DAMGO from human mu opioid receptor expressed in CHO cell membrane after 2 hrs by liquid scintillation counting analysis; assay type: cell membranes
[2] = target: T1, Kappa-type opioid receptor (Homo sapiens, UniProt P41145); assay: Agonist activity at human kappa opioid receptor expressed in CHO cell membrane assessed as [35S]GTPgammaS binding after 3 hrs by liquid scintillation counting analysis relative to (-)-U50488H; assay type: functional, cell membranes
[3] = target: Delta-type opioid receptor (Homo sapiens, UniProt P41143); assay: Displacement of [3H]DADLE from human delta opioid receptor expressed in CHO cell membrane after 2 hrs by liquid scintillation counting analysis; assay type: cell membranes
[4] = target: T1, Kappa-type opioid receptor; assay: Displacement of [3H]U69593 from human kappa opioid receptor expressed in CHO cell membrane after 2 hrs by scintillation counting analysis; assay type: cell membranes
[5] = target: T1, Kappa-type opioid receptor; assay: Agonist activity at human kappa opioid receptor expressed in CHO cell membrane assessed as [35S]GTPgammaS binding after 3 hrs by liquid scintillation counting analysis; assay type: functional, cell membranes
[6] = target: T1, Kappa-type opioid receptor; assay: Agonist activity at human kappa opioid receptor expressed in CHO cell membrane by [35S]GTPgammaS binding assay; assay type: functional, cell membranes
[7] = test system: Rattus norvegicus; assay: Antiaddiction activity in rat assessed as reduction in cocaine-induced drug seeking activity at 1 mg/kg, ip treated for 5 to 10 mins prior to priming injection of cocaine measured for 2 hrs; assay type: functional, organism-based; set-up: dose 1 mg/kg
Summary of the method: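 Rats trained on FR5 cocaine self-administration (0.5 mg kg⁻¹/infusion, paired light cue, 2 h sessions). Extinction with sterile heparinized saline until active lever responses <20 per 2 h session. Next day, IP vehicle (75% DMSO) or test dose 5–10 min before IP cocaine prime (20 mg kg⁻¹). Active lever responding recorded for 2 h. N = 6 at 1 mg kg⁻¹; mean ±SEM.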

Delta-type opioid receptor, sequence (P41143 whole entry): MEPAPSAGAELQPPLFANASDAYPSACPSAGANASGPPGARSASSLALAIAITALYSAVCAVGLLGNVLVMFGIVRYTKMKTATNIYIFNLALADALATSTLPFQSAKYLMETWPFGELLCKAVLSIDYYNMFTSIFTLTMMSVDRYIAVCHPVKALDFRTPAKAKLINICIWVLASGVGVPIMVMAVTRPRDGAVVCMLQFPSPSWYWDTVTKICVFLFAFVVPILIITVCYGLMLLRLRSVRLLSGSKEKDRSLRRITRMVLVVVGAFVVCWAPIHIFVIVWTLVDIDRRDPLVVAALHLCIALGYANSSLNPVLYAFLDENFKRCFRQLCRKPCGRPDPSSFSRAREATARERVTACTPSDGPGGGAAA
Mu-type opioid receptor, sequence (P35372 whole entry): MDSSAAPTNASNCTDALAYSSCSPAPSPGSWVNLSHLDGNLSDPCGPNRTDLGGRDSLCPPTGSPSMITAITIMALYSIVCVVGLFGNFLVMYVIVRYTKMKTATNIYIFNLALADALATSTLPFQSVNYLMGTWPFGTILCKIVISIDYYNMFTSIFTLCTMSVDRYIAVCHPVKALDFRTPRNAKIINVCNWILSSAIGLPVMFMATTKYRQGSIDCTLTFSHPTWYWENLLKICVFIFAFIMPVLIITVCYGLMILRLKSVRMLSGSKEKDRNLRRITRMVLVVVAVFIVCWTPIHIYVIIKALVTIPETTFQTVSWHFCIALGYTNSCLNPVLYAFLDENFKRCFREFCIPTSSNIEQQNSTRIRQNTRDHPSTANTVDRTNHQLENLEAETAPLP
T1 sequence (P41145 whole entry): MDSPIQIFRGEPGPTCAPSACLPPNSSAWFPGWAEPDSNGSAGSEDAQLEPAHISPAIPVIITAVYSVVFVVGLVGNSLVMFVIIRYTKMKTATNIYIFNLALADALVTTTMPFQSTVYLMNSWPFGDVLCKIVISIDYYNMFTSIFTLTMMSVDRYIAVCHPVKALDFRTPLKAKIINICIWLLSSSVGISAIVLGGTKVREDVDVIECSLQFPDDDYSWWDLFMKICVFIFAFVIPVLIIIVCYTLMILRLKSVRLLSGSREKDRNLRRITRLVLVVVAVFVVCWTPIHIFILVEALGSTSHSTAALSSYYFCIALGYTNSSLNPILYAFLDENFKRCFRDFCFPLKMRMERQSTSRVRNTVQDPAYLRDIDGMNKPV

**Q.** What does the source list for CCOCO[C@H]1C[C@@H](C(=O)OC)[C@]2(C)CC[C@H]3C(=O)O[C@H](c4ccoc4)C[C@]3(C)[C@H]2C1=O [SALVINORIN B ETHOXYMETHYL ETHER]?
**A.** Ki [1]: 0.041 µM; Emax [2]: 127%; Ki [3]: 1.02 µM; Ki [4]: 3.13 nM

**Q.** With COC(=O)[C@@H]1C[C@H](O[C@H]2CCCO2)C(=O)[C@H]2[C@@]1(C)CC[C@H]1C(=O)O[C@H](c3ccoc3)C[C@]21C as the compound, how does the Ki [1] read?
**A.** > 10 µM

**Q.** And the Emax [2]?
**A.** 103%

**Q.** And the Ki [3]?
**A.** > 10 µM

**Q.** And the ED50 [5]?
**A.** 690 nM

**Q.** What about the Ki [4] of the same compound?
**A.** 81 nM

**Q.** Which Emax [2] does the source give for COC(=O)[C@@H]1C[C@H](OC(C)=O)C(=O)[C@H]2[C@@]1(C)CC[C@H]1C(=O)O[C@H](C(=O)N3CCCCC3)C[C@]21C here?
**A.** 85%

**Q.** What about the ED50 [5] of the same compound?
**A.** 5110 nM

**Q.** And the Ki ([4]; cho)?
**A.** 140 nM

**Q.** For CCO[C@H](CBr)O[C@H]1C[C@@H](C(=O)OC)[C@]2(C)CC[C@H]3C(=O)O[C@H](c4ccoc4)C[C@]3(C)[C@H]2C1=O, which Ki [1] is on record?
**A.** 3.52 µM

**Q.** What about the Ki [3] of the same compound?
**A.** > 5 µM

**Q.** What about the Ki [4] of the same compound?
**A.** 7440 nM

**Q.** What does the source list for CCNC(=O)O[C@H]1C[C@@H](C(=O)OC)[C@]2(C)CC[C@H]3C(=O)O[C@H](c4ccoc4)C[C@]3(C)[C@H]2C1=O?
**A.** Ki [1]: 1.54 µM; Ki [3]: > 10 µM; EC50 [6]: > 1000 nM; Ki [4]: > 10000 nM

**Q.** For COC(=O)[C@@H]1C[C@H](O[C@@H]2CCCO2)C(=O)[C@H]2[C@@]1(C)CC[C@H]1C(=O)O[C@H](c3ccoc3)C[C@]21C, which Ki [1] is on record?
**A.** > 10 µM

**Q.** And the Emax [2]?
**A.** 112%

**Q.** And the Ki [3]?
**A.** > 10 µM

**Q.** And the ED50 [5]?
**A.** 1220 nM

**Q.** And the Ki [4]?
**A.** 75 nM

**Q.** What does the source list for COC(=O)[C@@H]1C[C@H](OC=O)C(=O)[C@H]2[C@@]1(C)CC[C@H]1C(=O)O[C@H](c3ccoc3)C[C@]21C?
**A.** Ki [1]: > 10 µM; Ki [3]: > 10 µM; Ki [4]: 41 nM

**Q.** Which results are given for COC(=O)[C@@H]1C[C@H](O[C@@H]2CCCCO2)C(=O)[C@H]2[C@@]1(C)CC[C@H]1C(=O)O[C@H](c3ccoc3)C[C@]21C?
**A.** Ki [1]: > 10 µM; Emax [2]: 109%; Ki [3]: > 10 µM; Activity [7]: Active; Ki [4]: 6.21 nM

**Q.** What does the source list for COC(=O)[C@@H]1C[C@H](O[C@H]2CCCCO2)C(=O)[C@H]2[C@@]1(C)CC[C@H]1C(=O)O[C@H](c3ccoc3)C[C@]21C?
**A.** Ki [1]: > 10 µM; Ki [3]: > 10 µM; Ki [4]: 300 nM

**Q.** With CCO[C@@H](CBr)O[C@H]1C[C@@H](C(=O)OC)[C@]2(C)CC[C@H]3C(=O)O[C@H](c4ccoc4)C[C@]3(C)[C@H]2C1=O as the compound, how does the Ki [1] read?
**A.** > 3 µM

**Q.** What about the Ki [3] of the same compound?
**A.** > 5 µM

**Q.** And the Ki [4]?
**A.** 5260 nM

**Q.** How did the Ki [1] turn out when CCO[C@@H](C)O[C@H]1C[C@@H](C(=O)OC)[C@]2(C)CC[C@H]3C(=O)O[C@H](c4ccoc4)C[C@]3(C)[C@H]2C1=O was run?
**A.** 0.777 µM

**Q.** And the Ki [3]?
**A.** > 5 µM

**Q.** For CCO[C@H](C)O[C@H]1C[C@@H](C(=O)OC)[C@]2(C)CC[C@H]3C(=O)O[C@H](c4ccoc4)C[C@]3(C)[C@H]2C1=O, which Ki [1] is on record?
**A.** > 5.8 µM

**Q.** And the Ki [3]?
**A.** > 5 µM

**Q.** How did the Ki [1] turn out when CCOC(=O)O[C@H]1C[C@@H](C(=O)OC)[C@]2(C)CC[C@H]3C(=O)O[C@H](c4ccoc4)C[C@]3(C)[C@H]2C1=O was run?
**A.** > 10 µM

**Q.** What about the Ki [3] of the same compound?
**A.** > 10 µM

**Q.** And the Ki [4]?
**A.** 171 nM

**Q.** Which Ki [1] does the source give for COCO[C@H]1C[C@@H](C(=O)OC)[C@]2(C)CC[C@H]3C(=O)O[C@H](C(=O)N4CCCCC4)C[C@]3(C)[C@H]2C1=O here?
**A.** > 3 µM

**Q.** What about the Emax [2] of the same compound?
**A.** 113%

**Q.** And the Ki [3]?
**A.** > 3 µM

**Q.** And the Ki [4]?
**A.** 59 nM
